A selection: hits, their analogues and other compounds. The true share with any hit is near 2.2%.
Hck-Nef inh – inhibitors of Nef-activated human Hck kinase, primary screen, biochemical, Z-Lyte FRET, 384-well, Hck-YEEI; Recombinant Hck-YEEI plus Nef, Z-Lyte FRET kinase assay; inhibition, % at 20 µM; 220,000 compounds, 0.68% hits; Tyrosine-protein kinase HCK (Homo sapiens), P08631;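 active means Hck-Nef kinase inhibition above about 50%, limit read from the data; inactive means inhibition below that limit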;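 further: 0% = DMSO with Hck plus Nef and 100% = Hck alone without Nef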
eIF4E-4G inh – eIF4E–eIF4G protein interaction inhibitors, primary screen, biochemical, uHTS, TR-FRET, eIF4GI fragment. Eukaryotic translation initiation factor 4E (Mus musculus) + Eukaryotic translation …. TR-FRET eIF4E-eIF4GI(517-606) binding, 2 h. inhibition, % at 21.7 µM. 220,000 compounds, 0.37% hits;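 active means inhibition above about 30%, limit read from the data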;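 further: 0% = full FRET control wells and 100% = background wells lacking eIF4GI fragment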
Calb biofilm kill – clotrimazole potentiators killing C. albicans biofilm, primary screen, 4-compound mixtures; C. albicans biofilm persisters + clotrimazole, fluorescence viability; primary screen in compound mixtures of four per well; inhibition, % at 7.6 µM; 120,000 compounds, 0.02% hits;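 active means inhibition above 30.3% in the primary screen of four-compound pools, then above 30% when the compound was retested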;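 further: compounds exposed to preformed 24 h biofilms for 48 h; 0% = untreated biofilm control and 100% = clotrimazole plus chlorhexidine kill blank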
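Incubation: 24 h biofilm formation, then 48 h compound exposure, 37 °C | Material: C. albicans biofilms | Buffer or medium: RPMI/MOPS medium, pH 7.0 | Measured by: 2-h Alamar Blue fluorescence, 535/590 nm excitation/emission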
p97 ATPase inh – inhibitors of human p97 ATPase, primary screen, biochemical. recombinant p97 ATPase, Kinase-Glo ATP luminescence, 3 h. Transitional endoplasmic reticulum ATPase (Homo sapiens), P55072. 220,000 compounds, 0.42% hits. AID 1481, 2009. inhibition, % at 8 µM; in the data active means inhibition above about 15%;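 further: 0% = DMSO vehicle and 100% = wells lacking enzyme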
14-3-3 Bad inh – inhibitors of 14-3-3 zeta/Bad binding, primary screen, biochemical, TR-FRET, bovine 14-3-3 zeta | 14-3-3 protein zeta/delta (Bos taurus), P63103 | 220,000 compounds, 0.71% hits | TR-FRET 14-3-3zeta/Dy647-pBad peptide displacement, 1 h | AID 781, 2007 | inhibition, % at 21.7 µM;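 active means inhibition above about 70%, limit read from the data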;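 further: 0% = full 14-3-3 plus peptide FRET controls and 100% = background without 14-3-3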
PERK inh – block of dimerizer-induced PERK translation repression, primary screen, PERK inhibitor project, CHO PERK-DD cells, SEAP luminescence, HTS; 220,000 compounds, 0.17% hits; inhibition, % at 5.6 µM; Eukaryotic translation initiation factor 2-alpha kinase 3 (Homo sapiens), Q9NZJ5; CHO PERK-DD fusion, SEAP luminescence translation reporter;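 active means inhibition above the mean inhibition of all tested compounds plus 3 SD, set separately per screening campaign, cut at about 2.9% in these data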;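 further: PERK kinase domain activated by AP20187 dimerizer at 100 nM; 0% = DMSO with dimerizer and 100% = rapamycin at 8.4 µM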
p97 confirm – p97 ATPase inhibitors, retest, confirmation, biochemical; shares compounds with p97 ATPase inh; inhibition, % at 8 µM; 760 compounds, 44% hits; recombinant p97 ATPase, Kinase-Glo ATP luminescence;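 active means percent inhibition of p97 ATPase above a set limit, the primary screen's mean plus 3 SD, cut at about 15% in these data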;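 further: 0% = DMSO wells and 100% = wells lacking p97 protein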
Hck Nef conf – retest of Hck:Nef kinase inhibitor hits, confirmation, biochemical, Z-Lyte FRET, 384-well, p-Tyr peptide counterscreen. shares compounds with Hck-Nef inh. 1,300 compounds, 28% hits. Recombinant Hck-YEEI:Nef, Z-Lyte FRET kinase assay. calls only at 10 µM;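 active means average inhibition of at least 50%, with Z-scores no higher than 3 in both the phospho-tyrosine peptide and fluorescence counterscreens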
* = called active by the depositor; i = inactive; x = no result given; + = active, no number.

SMILES	Hck-Nef inh	eIF4E-4G inh	Calb biofilm kill	p97 ATPase inh	14-3-3 Bad inh	PERK inh	p97 confirm	others
Cc1cc(OCCN2CC2)c2ccccc2n1	13.4	-1.1	14.0	-0.4	1.0	1.0	x
O=c1oc2ccccc2c(O)c1C(c1ccc([N+](=O)[O-])cc1)c1c(O)c2ccccc2oc1=O	72.9*	8.4	18.1	1.6	5.2	1.5	x	Hck Nef conf=+
COCCCNC(=O)c1c(NC(=O)c2ccco2)n(Cc2ccccc2)c2nc3ccccc3nc12	12.2	-7.5	x	23.7*	8.4	1.7	3.8
Clc1ccccc1CNC1CN2CCC1CC2 (configuration not stated)	1.4	3.8	11.6	6.4	22.6	0.6	x
Cc1ccc(OCC(=O)N2CCN(C3CCC(c4ccccc4)CC3)CC2)cc1 (configuration not stated)	20.2	-0.1	5.8	1.4	20.2	0.2	x
COCCCNC(=O)c1c(N)n(Cc2ccco2)c2nc3ccccc3nc12	47.2	5.5	29.2	5.7	2.7	0.1	x
CCCCNC(=O)c1c(N)n(CCCOC)c2nc3ccccc3nc12	48.1	10.8	x	21.7*	3.3	-1.3	-2.2
CN1CCC(n2nccc2N)CC1	-0.1	-0.6	x	14.8*	-0.5	1.4	2.0
O=[N+]([O-])[N-][n+]1cnn(Cc2ccc(Cl)cc2)c1	19.2	1.4	23.5	3.9	-12.8	-0.1	x
COCCN1C(=O)NC(=O)/C(=C\c2ccc(Br)cc2)C1=O	23.2	-3.5	0.8	8.2	-13.2	0.7	x
COCCCn1c(N)c(C(=O)OCCOC)c2nc3ccccc3nc21	38.3	3.8	x	23.8*	2.1	-0.8	3.9
Cc1ccc(S(=O)(=O)N(C)C/N=C(\N)N[N+](=O)[O-])cc1	16.4	-2.3	14.0	15.4*	28.4	0.2	7.4
Cn1c(O)c(/C=C2/C=CC=N2)c(=O)[nH]c1=O	10.2	4.1	16.7	3.7	-1.0	0.2	x
c1ccc2c(c1)Sc1ccccc1N2CC1CN2CCC1CC2 (configuration not stated)	9.1	9.6	11.5	17.7*	-2.1	0.2	15.2*
COc1ccc(-c2n(-c3ccccn3)c3ccccc3[n+]2-c2ccccn2)cc1	3.4	-5.4	7.2	0.4	7.5	-0.7	x
Cc1nc2c(=O)n(C)c(=O)nc-2n(C)n1	-6.1	2.3	24.7	31.0*	-9.7	-1.2	38.3*
Cc1cc(/C=C2\C(=O)NC(=O)N(Cc3ccco3)C2=O)c(C)n1-c1ccc(O)cc1	23.9	8.2	6.1	5.6	2.9	-0.2	x
N#CC(C#N)=NNc1ccc(S(N)(=O)=O)cc1	52.5*	-1.5	21.2	23.4*	6.8	0.3	25.0*	Hck Nef conf=+
Nc1nonc1OCCCCOc1nonc1N	-16.0	0.9	13.2	1.1	0.5	-0.2	x
Nc1ccnn1C1CCNCC1	-0.5	-1.7	x	2.5	-2.1	1.4	x
C[C@]12CC[C@@H]3c4ccc(O)c(O)c4CC[C@H]3[C@@H]1CC[C@@H]2O	x	42.1*	x	22.7*	46.5	1.2	4.7
COC(=O)[C@@H](N)CCCN=C(N)N[N+](=O)[O-]	31.5	-24.1	-3.6	x	-0.5	x	x
O=C1C(=O)c2ccccc2-c2ccccc21	-15.9	-0.6	x	31.9*	-3.3	2.7	38.0*
CC(C)CCn1c(=O)c(C(=O)NCc2ccco2)c(O)c2ccccc21	11.3	-1.1	-8.9	-3.6	-5.1	-0.9	x
CN1C(=O)C(=Cc2ccc(N3CCOCC3)o2)C(=O)N(C)C1=S	18.4	3.2	16.3	19.1*	-7.2	0.4	-1.5
SMILES	Hck-Nef inh	eIF4E-4G inh	Calb biofilm kill	p97 ATPase inh	14-3-3 Bad inh	PERK inh	p97 confirm	others
CCC(=NCc1ccco1)c1c(O)n(-c2ccccc2C)c(=O)[nH]c1=O	0.4	4.5	21.7	-5.3	4.2	-0.4	x
O=C(O)CC1OCC=C2CN3CCC45C6=CC(=O)C(=O)C([N+](=O)[O-])=C6NC4C1C2CC35 (configuration not stated)	6.6	0.0	20.8	38.3*	8.8	0.3	36.6*
Nc1ccccc1-[n+]1c(-c2ccccc2)cc(-c2ccccc2)cc1-c1ccccc1	-11.5	9.4	-3.0	15.7*	-0.3	1.2	10.4
CCN1C(=O)C(=Cc2ccc(N3CCOCC3)o2)C(=O)N(CC)C1=S	9.9	-3.7	3.8	1.4	5.2	2.1	x
COc1ccc(Cn2c(N)c(C(=O)NCc3ccco3)c3nc4ccccc4nc32)cc1OC	61.6*	x	x	32.0*	x	-0.7	6.8	Hck Nef conf=i
COCCNC(=O)c1c(NC(=O)c2ccc(Br)o2)n(Cc2ccccc2)c2nc3ccccc3nc12	4.7	11.8	12.9	7.7	-3.3	0.1	x
CCn1nc(-c2ccccc2)nc2c(=O)n(C)c(=O)nc1-2	-0.2	2.4	x	37.1*	14.7	0.4	34.3*
CCCCCn1c(NC(=O)c2ccco2)c(C(=O)OCC)c2nc3ccccc3nc21	5.7	4.3	19.1	0.6	7.3	-1.0	x
Cc1cc(/C=C2\C(=O)NC(=O)N(Cc3ccco3)C2=O)c(C)n1-c1ccc(C(=O)O)cc1	50.2*	0.6	10.9	9.7	2.7	1.0	x	Hck Nef conf=i
CCOC(=O)c1c(NS(=O)(=O)c2ccccc2)n(CCCOC)c2nc3ccccc3nc12	28.1	9.7	-1.6	45.0*	6.3	-0.3	17.0*
O=C1NC(=O)N(Cc2ccco2)C(=O)/C1=C/C=C/c1ccco1	44.4	6.7	7.8	31.2*	27.3	1.6	12.1
COCCOC(=O)c1c(N)n(Cc2ccc(OC)cc2)c2nc3ccccc3nc12	21.8	6.0	x	12.9	-13.3	-0.7	x
C=C(C=O)C[C@@H]1C[C@H](O)C2OC3C[C@]4(C)OC5/C=C\CC6OC7C(CC=CCC6OC5CCCC4OC3CC2O1)OC1CC2OC3CC(=O)OC3C[C@@H](C)C[C@@]2(C)OC1C[C@@H]7C (some centres not stated)	25.2	-3.0	20.0	x	-2.0	x	x
